ChEMBL document CHEMBL1122208, “Inhibitors of hepatic mixed-function oxidases. 4. Effects of benzimidazole and related compounds on aryl hydrocarbon hydroxylase activity from phenobarbitone and 3-methylcholanthrene induced rats” (J Med Chem, 1982)
Where a name gives a salt, the structure may show the parent alone.

What was measured:
[1] = target: T1, aryl hydrocarbon hydroxylase (cytochrome P450 1A1) (Rattus norvegicus, UniProt P00185); assay: Inhibition of Aryl hydrocarbon hydroxylase in phenobarbitone-treated rats; settings: read-out: I50
T1 sequence (P00185 whole entry): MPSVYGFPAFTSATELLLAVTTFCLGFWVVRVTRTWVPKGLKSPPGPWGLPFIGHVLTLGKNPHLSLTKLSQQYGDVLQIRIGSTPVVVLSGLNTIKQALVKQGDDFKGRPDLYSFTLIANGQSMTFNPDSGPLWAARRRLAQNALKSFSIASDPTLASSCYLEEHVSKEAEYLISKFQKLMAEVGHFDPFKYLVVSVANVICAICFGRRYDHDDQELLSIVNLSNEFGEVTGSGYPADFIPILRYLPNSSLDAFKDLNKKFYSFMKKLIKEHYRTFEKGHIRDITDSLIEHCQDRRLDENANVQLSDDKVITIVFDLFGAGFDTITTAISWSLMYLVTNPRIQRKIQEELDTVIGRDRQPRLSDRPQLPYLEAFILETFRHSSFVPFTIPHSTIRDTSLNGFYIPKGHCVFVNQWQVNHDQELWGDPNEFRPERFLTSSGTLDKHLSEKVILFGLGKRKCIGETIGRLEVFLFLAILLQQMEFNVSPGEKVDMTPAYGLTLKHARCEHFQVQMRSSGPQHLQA
Summary of the method: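 Microsomes from immature male Wistar rats (100-150 g) given PB 80 (mg/kg)/day ip for 3 days, starved 24 h. Incubation: BP 285 nmol, MgCl2 3.0 μmol, NADPH 0.50 μmol, protein 1.2 mg, 0.1 M K phosphate pH 7.4, 3.0 mL. Run 10 min at 37 °C. Phenol fluorescence read at ex 396/em 522 nm. I50 by linear regression over five to eight inhibitor concentrations, mean of duplicates.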

[2] = target: T1, aryl hydrocarbon hydroxylase (cytochrome P450 1A1); assay: Effect on Aryl hydrocarbon hydroxylase activity in 3-methylcolanthrene-induced rat liver microsomes at 5.2x10E-5M; assay type: ADME, Microsome; settings: 3-methylcholanthrene-induced rat liver microsomes, read-out: Control
Summary of the method: (§1)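 Liver microsomes from immature male Wistar rats (100-150 g) given one 3-MC dose (25 mg/kg in corn oil, ip) 3 days before sacrifice, starved 24 h. Incubation: BP 357 nmol, MgCl2 3.0 μmol, NADPH 0.50 μmol, protein 1.2 mg, 0.1 M K phosphate pH 7.4, 3.0 mL final volume. Run 6 min at 37 °C. Fluorescent phenols read at ex 396/em 522 nm. Activity given as % of solvent control, mean of three determinations, at roughly maximum solubility.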

[3] = target: T2, Cytochrome P450 2B1 (Rattus norvegicus, UniProt P00176); assay: Inhibition of Aminopyrine N-demethylase in Phenobarbitone-treated rats; settings: read-out: I50
T2 sequence (P00176 whole entry): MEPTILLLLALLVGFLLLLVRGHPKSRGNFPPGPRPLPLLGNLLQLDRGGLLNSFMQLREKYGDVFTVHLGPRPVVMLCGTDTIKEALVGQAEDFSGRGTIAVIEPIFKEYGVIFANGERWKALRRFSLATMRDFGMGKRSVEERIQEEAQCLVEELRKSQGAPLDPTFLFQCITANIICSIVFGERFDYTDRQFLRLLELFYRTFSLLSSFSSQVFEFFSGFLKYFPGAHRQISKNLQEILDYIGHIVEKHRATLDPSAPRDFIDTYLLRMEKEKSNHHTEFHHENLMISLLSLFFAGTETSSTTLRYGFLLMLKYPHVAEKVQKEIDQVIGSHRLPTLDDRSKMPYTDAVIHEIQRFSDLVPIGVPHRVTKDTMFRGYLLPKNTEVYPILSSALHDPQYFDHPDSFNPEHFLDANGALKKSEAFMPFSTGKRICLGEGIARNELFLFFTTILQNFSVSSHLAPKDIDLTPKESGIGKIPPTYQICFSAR
Summary of the method: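 Hepatic microsomes from immature male Wistar rats dosed with PB 80 (mg/kg)/day ip for 3 days and starved 24 h. Prepared in 0.1 M potassium phosphate pH 7.4. Aminopyrine N-demethylation followed by formaldehyde formation. Results expressed as molar I50.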

[4] = Partition coefficient (logP); assay type: physicochemical; settings: octanol/water
[5] = target: T1, aryl hydrocarbon hydroxylase (cytochrome P450 1A1); assay: Effect on Aryl hydrocarbon hydroxylase activity in 3-methylcolanthrene-induced rat liver microsomes at 3.6x10E-4M; assay type: ADME, Microsome; settings: 3-methylcholanthrene-induced rat liver microsomes, read-out: Control; summary of the method: as §1
[6] = target: T2, Cytochrome P450 2B1; assay: Interaction with cytochrome P450 in Phenobarbitone-induced rat hepatic microsomes; assay type: ADME, Liver; settings: read-out: Ks
Summary of the method: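 Microsomes came from immature male Wistar rats dosed with phenobarbitone, 80 (mg/kg)/day ip for 3 days, and starved 24 h before sacrifice. Difference spectra recorded at 1 mg/mL microsomal protein. Ks obtained in duplicate from abscissal intercept of a double-reciprocal plot of ΔOD (peak-trough) against compound concentration, using five to eight concentrations.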

[7] = target: T3, cytochrome P450 (cytochrome P450 1A1) (Rattus norvegicus, UniProt P00185); assay: Interaction with cytochrome P450 in 3-methylcholanthrene-induced rat hepatic microsomes; assay type: ADME, Liver; settings: read-out: Ks
T3 sequence (P00185 whole entry): T1 sequence (P00185 whole entry)
Summary of the method: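 Hepatic microsomes from immature male Wistar rats given 3-MC (25 mg/kg in corn oil, ip, single dose) 3 days before sacrifice, starved 24 h. Optical difference spectra recorded at 1 mg/mL microsomal protein. Ks taken from abscissal intercept of double-reciprocal plot of ΔOD (peak-trough) vs concentration, five to eight concentrations, in duplicate.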

[8] = target: T1, aryl hydrocarbon hydroxylase (cytochrome P450 1A1); assay: Effect on Aryl hydrocarbon hydroxylase activity in 3-methylcolanthrene-induced rat liver microsomes at 8x10E-4M; assay type: ADME, Microsome; settings: 3-methylcholanthrene-induced rat liver microsomes, read-out: Control
Summary of the method: (§2)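 Liver microsomes from immature male Wistar rats (100-150 g) given one 3-MC dose (25 mg/kg in corn oil, ip) 3 days before sacrifice, starved 24 h. Incubation: benzo[a]pyrene 357 nmol, MgCl2 3.0 μmol, NADPH 0.50 μmol, 1.2 mg protein, 0.1 M potassium phosphate pH 7.4 (3.0 mL), 6 min, 37 °C. Compound added from 0.07 N HCl or Me2SO-water stock at near-maximal solubility. Fluorescent phenols read ex 396/em 522 nm. Value is % of solvent control, mean of three determinations.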

[9] = target: T3, cytochrome P450 (cytochrome P450 1A1); assay: Interaction (Ks) with cytochrome P450 in 3-methylcholanthrene-induced rat hepatic microsomes; assay type: ADME, Liver; settings: read-out: Ks
Summary of the method: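 Optical difference spectra recorded with microsomes from 3-MC-treated rats (25 mg/kg in corn oil, ip, 3 days) at 1 mg/mL protein. Ks taken from the abscissal intercept of double-reciprocal plots of ΔOD (peak-trough) against five to eight compound concentrations, determined in duplicate.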

[10] = target: T2, Cytochrome P450 2B1; assay: Interaction (Ks) with cytochrome P450 in phenobarbitone-induced rat hepatic microsomes; assay type: ADME, Liver; settings: read-out: Ks
Summary of the method: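 Difference spectra recorded with microsomes from PB-treated rats (80 (mg/kg)/day ip, 3 days) at 1 mg/mL microsomal protein. Ks obtained in duplicate from double-reciprocal plots of ΔOD (peak-trough) versus five to eight ligand concentrations, using the abscissal intercept.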

[11] = target: T1, aryl hydrocarbon hydroxylase (cytochrome P450 1A1); assay: Effect on Aryl hydrocarbon hydroxylase activity in 3-methylcolanthrene-induced rat liver microsomes at 2.3x10E-4M; assay type: ADME, Microsome; settings: 3-methylcholanthrene-induced rat liver microsomes, read-out: Control; summary of the method: as §1
[12] = target: T1, aryl hydrocarbon hydroxylase (cytochrome P450 1A1); assay: Effect on Aryl hydrocarbon hydroxylase activity in 3-methylcolanthrene-induced rat liver microsomes at 5.9x10E-4M; assay type: ADME, Microsome; settings: 3-methylcholanthrene-induced rat liver microsomes, read-out: Control; summary of the method: as §1
[13] = target: T1, aryl hydrocarbon hydroxylase (cytochrome P450 1A1); assay: Effect on Aryl hydrocarbon hydroxylase activity in 3-methylcolanthrene-induced rat liver microsomes at 4.3x10E-4M; assay type: ADME, Microsome; settings: 3-methylcholanthrene-induced rat liver microsomes, read-out: Control; summary of the method: as §2
[14] = target: T1, aryl hydrocarbon hydroxylase (cytochrome P450 1A1); assay: Effect on Aryl hydrocarbon hydroxylase activity in 3-methylcolanthrene-induced rat liver microsomes at 1.2x10E-3M; assay type: ADME, Microsome; settings: 3-methylcholanthrene-induced rat liver microsomes, read-out: Control; summary of the method: as §2
[15] = target: T1, aryl hydrocarbon hydroxylase (cytochrome P450 1A1); assay: Effect on Aryl hydrocarbon hydroxylase activity in 3-methylcolanthrene-induced rat liver microsomes at 1.7x10E-4M; assay type: ADME, Microsome; settings: 3-methylcholanthrene-induced rat liver microsomes, read-out: Control; summary of the method: as §1
[16] = target: T1, aryl hydrocarbon hydroxylase (cytochrome P450 1A1); assay: Effect on Aryl hydrocarbon hydroxylase activity in 3-methylcolanthrene-induced rat liver microsomes at 5.0x10E-5M; assay type: ADME, Microsome; settings: 3-methylcholanthrene-induced rat liver microsomes, read-out: Control; summary of the method: as §1

| Compound | IC50 [1] | IC50 [3] | logP [4] | Kd [6] | Kd [7] | other results |
| --- | --- | --- | --- | --- | --- | --- |
| CCCC(C(=O)OCCN(CC)CC)(c1ccccc1)c1ccccc1 [PROADIFEN HYDROCHLORIDE] | 22 µM | 8.2 µM |  |  |  | activity at 52 µM [2]: 105% |
| CCCCCc1nc2ccccc2[nH]1 | 82 µM | 50 µM | 3.85 |  |  | activity at 0.00036 M [5]: 89% |
| Cc1nc2ccccc2[nH]1 | 670 µM | 1080 µM | 1.85 | 440 µM | 510 µM |  |
| Cc1cc2nc[nH]c2cc1C [DIMEDAZOL] | 97 µM | 180 µM | 2.35 | 62 µM | 320 µM | activity at 0.0008 M [8]: 69% |
| c1ccc2cc3[nH]cnc3cc2c1 | 84 µM | 53 µM |  |  |  | Kd [9]: 82 µM; Kd [10]: 15 µM |
| Cc1nc2cc(C)c(C)cc2[nH]1 | 170 µM | 370 µM | 2.85 | 100 µM | 28 µM | activity at 0.00023 M [11]: 77% |
| CCCc1nc2ccccc2[nH]1 | 480 µM | 300 µM | 2.85 |  |  | activity at 0.00059 M [12]: 99% |
| c1ccc(-c2c[nH]cn2)cc1 | 33 µM | 7.4 µM |  | 1.1 µM | 1.7 µM | activity at 0.00043 M [13]: 83% |
| c1ccc2[nH]cnc2c1 [BENZIMIDAZOLE] | 1100 µM | 980 µM | 1.35 | 110 µM | 3200 µM | activity at 0.0012 M [14]: 101% |
| CCCCCCCc1nc2ccccc2[nH]1 | 24 µM | 26 µM | 4.85 |  |  | activity at 0.00017 M [15]: 93% |
| CCc1nc2cc(C)c(C)cc2[nH]1 | 110 µM | 180 µM | 3.35 |  |  |  |
| Cc1ccc2[nH]cnc2c1 |  |  |  | 62 µM |  | Kd [9]: 210 µM |
| CCc1nc2ccccc2[nH]1 | 630 µM | 670 µM | 2.35 |  |  |  |
| CCCCCCCCCCCc1nc2ccccc2[nH]1 | 18 µM | 15 µM | 6.85 |  |  | activity at 50 µM [16]: 103% |
